Measured values: PMC7350150 (Neoplasia (New York, N.Y.), 2020)
Entries after “also recorded” stand apart in the source; their conditions may differ.

Tests used:
[1] = Brain penetration of PARP inhibitors in mice; type: in vivo, male C57 mice; conditions: for Kp: po, AUC1-4h
[2] = tested on: MDA-MB-436 breast cancer xenograft; assay: MDA-MB-436 breast cancer xenograft efficacy; type: in vivo, BALB/c nude mice; conditions: for tumor relapse at day 89: two months after treatment terminated
How it was run: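 MDA-MB-436 cells at 2.5 × 10⁷ cells/mL in 1:1 PBS/Matrigel, implanted subcutaneously in the right front flank of 6–8-week female BALB/c nude mice. At ~130 mm³, mice stratified into six groups of nine. Oral BID dosing for 28 days: vehicle (0.5% methylcellulose), test compound from 1.6 mg/kg, or a comparator PARP inhibitor at 25 or 50 mg/kg. Tumours followed to day 89.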

[3] = QWBA tissue distribution of [14C] pamiparib; type: in vivo, Long-Evans rats; conditions: rats, single oral 5 mg/kg, 24 h post treatment
[4] = PK study in dog; type: in vivo
How it was run: (§1)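 Healthy animals given a single dose. Mouse: 10 mg/kg p.o. or 1 mg/kg i.v. Rat: 5 mg/kg p.o. or 2 mg/kg i.v. Dog: 2 mg/kg p.o. or 1 mg/kg i.v. Plasma deproteinised with acetonitrile containing internal standard and centrifuged at 14,000 rpm for 8 min. Drug measured by LC–MS/MS. Dosing solutions analysed to confirm the actual dose given.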

[5] = PK/PD in MDA-MB-436 xenograft; type: in vivo, mice; conditions: BALB/c nude, mouse, tumor, oral, 5.45 mg/kg
[6] = tested on: PARylation in MDA-MB-436 xenograft tumors; assay: PK/PD in MDA-MB-436 xenograft; type: in vivo, mice; conditions: single dose 5.45, first 12 h
[7] = tested on: intracranial H209 xenograft; assay: Intracranial H209 xenograft survival; type: in vivo, BALB/c nude mice; conditions: pamiparib 3 mg/kg BID day 1–21, 29–49; TMZ 50 mg/kg; combination TMZ 50 mg/kg plus pamiparib 0.75 mg/kg BID
[8] = tested on: intracellular PARP activity in H2O2-treated GL261 cells; assay: Inhibition of H2O2-induced PAR synthesis; type: cell-based, murine; conditions: Mus musculus, GL261, read-out: IC50 of intracellular PARP activity
How it was run: (§2)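 Cells seeded at 5000/well in DMEM with 10% FBS. After 4 h, test compound added as eight serial dilutions (0.02–200 nM final) in 0.1% DMSO for 18 h. DNA damage induced with 200 μM H₂O₂ at 37 °C for 5 min. Cells fixed in ice-cold methanol at −20 °C and stained overnight at 4 °C with anti-PAR mAb, Alexa 488 secondary and DAPI. Nuclear PAR intensity imaged; IC50 taken from residual activity.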

[9] = PK study in rat; type: in vivo
How it was run: as §1

[10] = target: Human BCRP (Homo sapiens, UniProt Q9UNQ0); assay: ATP-dependent uptake activity, BCRP substrate test; type: in vitro ADME; conditions: 0.5 μM to 30 μM; uptake ratio ≥ 2-fold is positive
Sequence of Human BCRP (Q9UNQ0 whole entry): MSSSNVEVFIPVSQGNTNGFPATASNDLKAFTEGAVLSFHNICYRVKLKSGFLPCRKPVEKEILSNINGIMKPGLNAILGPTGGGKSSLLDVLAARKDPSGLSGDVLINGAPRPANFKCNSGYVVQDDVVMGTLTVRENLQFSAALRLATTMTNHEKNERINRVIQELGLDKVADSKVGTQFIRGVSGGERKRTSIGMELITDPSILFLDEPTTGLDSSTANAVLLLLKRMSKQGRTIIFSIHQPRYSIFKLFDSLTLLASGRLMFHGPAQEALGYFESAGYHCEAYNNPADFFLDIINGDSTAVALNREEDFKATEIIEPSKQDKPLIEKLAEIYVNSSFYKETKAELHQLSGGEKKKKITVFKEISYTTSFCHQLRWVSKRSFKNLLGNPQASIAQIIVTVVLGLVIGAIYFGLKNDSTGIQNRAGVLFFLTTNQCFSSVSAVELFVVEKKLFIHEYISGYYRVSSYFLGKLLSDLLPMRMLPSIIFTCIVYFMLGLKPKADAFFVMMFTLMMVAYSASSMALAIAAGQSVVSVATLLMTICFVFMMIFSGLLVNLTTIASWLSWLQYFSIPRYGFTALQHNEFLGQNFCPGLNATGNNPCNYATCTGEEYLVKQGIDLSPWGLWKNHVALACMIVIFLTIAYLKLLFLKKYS

[11] = tested on: intracellular PAR levels in HeLa cells; assay: Inhibition of H2O2-induced PAR synthesis; type: cell-based; conditions: Homo sapiens, 18 h, read-out: IC50 of intracellular PARP activity
[12] = tested on: PARylation in brain tumors, intracranial H209 xenograft; assay: Brain penetration and PD in intracranial H209 xenograft; type: in vivo, mice; conditions: single dose 3 mg/kg p.o., 4 h after treatment
[13] = Brain penetration after intravenous administration, Kpuu; type: in vivo, SD rats; conditions: male, Sprague-Dawley, rat, brain and plasma (unbound), 1 mg/kg
[14] = tested on: GL261 syngeneic intracranial glioma; assay: GL261 syngeneic intracranial glioma model survival; type: in vivo, Mice; conditions: single agent 9 mpk
[15] = PK study in healthy mice; type: in vivo, Mouse
How it was run: as §1

[16] = tested on: intracellular PARP activity in H2O2-treated SF-295 cells; assay: Inhibition of H2O2-induced PAR synthesis; type: cell-based; conditions: Homo sapiens, SF-295, read-out: IC50 of intracellular PARP activity
How it was run: as §2

[17] = target: P-gp (Homo sapiens, UniProt P08183); assay: P-gp efflux activity in MDCKII-MDR1 cell monolayer; type: in vitro ADME; conditions: 1 µM and 10 µM; ER > 2 and decrease to < 50% with inhibitor suggests substrate
Sequence of P-gp (P08183 whole entry): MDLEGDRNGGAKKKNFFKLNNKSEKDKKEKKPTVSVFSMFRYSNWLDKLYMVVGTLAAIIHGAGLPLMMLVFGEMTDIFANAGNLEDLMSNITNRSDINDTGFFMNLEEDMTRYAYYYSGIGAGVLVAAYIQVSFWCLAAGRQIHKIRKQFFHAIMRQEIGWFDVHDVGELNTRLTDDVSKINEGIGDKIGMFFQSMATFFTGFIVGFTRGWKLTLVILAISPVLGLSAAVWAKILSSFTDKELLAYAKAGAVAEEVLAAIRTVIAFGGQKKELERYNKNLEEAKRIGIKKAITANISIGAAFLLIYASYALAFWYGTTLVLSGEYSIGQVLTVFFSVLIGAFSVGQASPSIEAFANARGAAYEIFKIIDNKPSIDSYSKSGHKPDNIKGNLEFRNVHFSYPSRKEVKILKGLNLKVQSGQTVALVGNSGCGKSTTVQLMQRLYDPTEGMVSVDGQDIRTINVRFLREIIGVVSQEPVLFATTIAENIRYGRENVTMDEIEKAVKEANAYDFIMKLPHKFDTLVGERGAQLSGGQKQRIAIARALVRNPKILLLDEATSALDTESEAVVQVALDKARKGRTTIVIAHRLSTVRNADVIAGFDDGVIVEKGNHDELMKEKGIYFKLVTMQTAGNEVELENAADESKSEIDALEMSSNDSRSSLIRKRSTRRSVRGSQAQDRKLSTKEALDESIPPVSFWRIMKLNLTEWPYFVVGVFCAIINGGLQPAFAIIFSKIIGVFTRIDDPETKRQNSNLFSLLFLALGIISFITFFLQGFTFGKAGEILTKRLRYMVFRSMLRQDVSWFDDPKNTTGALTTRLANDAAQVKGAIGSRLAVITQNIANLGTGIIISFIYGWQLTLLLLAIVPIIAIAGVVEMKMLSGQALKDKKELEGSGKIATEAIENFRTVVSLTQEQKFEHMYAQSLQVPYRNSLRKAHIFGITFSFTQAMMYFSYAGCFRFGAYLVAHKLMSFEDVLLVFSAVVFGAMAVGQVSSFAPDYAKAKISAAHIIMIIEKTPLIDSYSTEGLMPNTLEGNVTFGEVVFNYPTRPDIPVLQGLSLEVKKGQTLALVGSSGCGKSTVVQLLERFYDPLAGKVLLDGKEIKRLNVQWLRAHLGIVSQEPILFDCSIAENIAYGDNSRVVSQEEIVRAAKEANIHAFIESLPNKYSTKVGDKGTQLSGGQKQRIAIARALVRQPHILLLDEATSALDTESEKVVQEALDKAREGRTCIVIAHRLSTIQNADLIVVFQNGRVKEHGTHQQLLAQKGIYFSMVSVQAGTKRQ

[18] = tested on: NCI-H209; assay: Pamiparib and TMZ combination, anti-proliferation; type: cell-based; conditions: Homo sapiens, NCI-H209, read-out: EC50 of TMZ single agent
[19] = tested on: SNB-19; assay: Pamiparib and TMZ combination, anti-proliferation; type: cell-based; conditions: Homo sapiens, SNB-19, read-out: EC50 of TMZ single agent
[20] = tested on: NCI-H69; assay: Pamiparib and TMZ combination, anti-proliferation; type: cell-based; conditions: Homo sapiens, NCI-H69, read-out: EC50 of TMZ single agent
[21] = tested on: NCI-H1436; assay: Pamiparib and TMZ combination, anti-proliferation; type: cell-based; conditions: Homo sapiens, NCI-H1436, read-out: EC50 of TMZ single agent
[22] = tested on: U-118MG; assay: Pamiparib and TMZ combination, anti-proliferation; type: cell-based; conditions: Homo sapiens, read-out: EC50 of TMZ single agent
[23] = tested on: NCI-H2286; assay: Pamiparib and TMZ combination, anti-proliferation; type: cell-based; conditions: Homo sapiens, NCI-H2286, read-out: EC50 of TMZ single agent
[24] = tested on: T98G; assay: Pamiparib and TMZ combination, anti-proliferation; type: cell-based; conditions: Homo sapiens, read-out: EC50 of TMZ single agent
[25] = tested on: SF-295; assay: Pamiparib and TMZ combination, anti-proliferation; type: cell-based; conditions: Homo sapiens, SF-295, read-out: EC50 of TMZ single agent
[26] = tested on: intracranial H209-TR xenografts; assay: Intracranial H209-TR xenograft survival; type: in vivo, BALB/c nude mice; conditions: same treatment schedule as intracranial H209
[27] = tested on: NCI-H1048; assay: Pamiparib and TMZ combination, anti-proliferation; type: cell-based; conditions: Homo sapiens, NCI-H1048, read-out: EC50 of TMZ single agent
[28] = tested on: SF-539; assay: Pamiparib and TMZ combination, anti-proliferation; type: cell-based; conditions: Homo sapiens, SF-539, read-out: EC50 of TMZ single agent
[29] = tested on: U251; assay: Pamiparib and TMZ combination, anti-proliferation; type: cell-based; conditions: Homo sapiens, U-251, read-out: EC50 of TMZ single agent
[30] = tested on: DMS153; assay: Pamiparib and TMZ combination, anti-proliferation; type: cell-based; conditions: Homo sapiens, DMS-153, read-out: EC50 of TMZ single agent
[31] = tested on: LN-229; assay: Pamiparib and TMZ combination, anti-proliferation; type: cell-based; conditions: Homo sapiens, LN-229, read-out: EC50 of TMZ single agent
[32] = tested on: NCI-H2227; assay: Pamiparib and TMZ combination, anti-proliferation; type: cell-based; conditions: read-out: EC50 of TMZ single agent
[33] = tested on: U87-MG; assay: Pamiparib and TMZ combination, anti-proliferation; type: cell-based; conditions: Homo sapiens, U-87 MG, read-out: EC50 of TMZ single agent
[34] = male, C57, mouse, brain and plasma, Brain/Plasma, single p.o. dose: Pamiparib 10, Talazoparib 3, Olaparib 50, Niraparib 50 mg/kg
[35] = single p.o. dose: Pamiparib 10, Talazoparib 3, Olaparib 50, Niraparib 50 mg/kg
[36] = Rat, 5 mg/kg p.o. or 2 mg/kg i.v.
[37] = mouse, plasma, intravenous, 1 mg/kg

SMILES: NC(=O)c1cccc2cn(-c3ccc([C@@H]4CCCNC4)cc3)nc12 [Niraparib, niraparib]
- Kp at 1 h ([1]; male, C57, mouse, brain and plasma, oral, Brain/Plasma, concentration, 1 h, single p.o. dose: Pamiparib 10, Talazoparib 3, Olaparib 50, Niraparib 50 mg/kg): 0.06
- Kp at 2 h ([1]; male, C57, mouse, brain and plasma, oral, Brain/Plasma, concentration, 2 h, single p.o. dose: Pamiparib 10, Talazoparib 3, Olaparib 50, Niraparib 50 mg/kg): 0.08
- Kp at 4 h ([1]; male, C57, mouse, brain and plasma, oral, Brain/Plasma, concentration, 4 h, single p.o. dose: Pamiparib 10, Talazoparib 3, Olaparib 50, Niraparib 50 mg/kg): 0.14
- Kp [1, 34]: 0.09
- AUC1-4h, Brain [1, 35]: 1849 ng·h/g

SMILES: O=C(c1cc(Cc2n[nH]c(=O)c3ccccc23)ccc1F)N1CCN(C(=O)C2CC2)CC1 [Olaparib, olaparib, reference compound]
- AUC1-4h, Brain [1, 35]: 56 ng·h/g
- objective responses ([2]; olaparib high-dose group (50 mg/kg, BID)): 100%
- tumor relapse at day 89 ([2]; olaparib 25 mg/kg BID): tumor relapse was observed

SMILES: C[C@]12CCCN1CC1=NNC(=O)c3cc(F)cc4[nH]c2c1c34 [Pamiparib]
- drug concentration in the brain as share of the detected plasma level [3]: approximately 20%
- AUC 0-inf/Dose ([4]; Dog, 2 mg/kg p.o. or 1 mg/kg i.v.): 800 ± 95 ng.h/mL per mg/kg
- half-life ([4]; dog, plasma): 3.6 ± 1.9 h
- Vd ([4]; dog, plasma, intravenous, 1 mg/kg): 2.1 ± 0.2 L/kg
- bioavailability ([4]; dog, plasma, oral): 73 ± 4%
- concentration at 4 h [5]: ~800 nM
- intra-tumor concentration [6]: > 0.5 µmol/kg
- median survival [7]: 26.5 days
- IC50 [8]: 0.00025 µM
- AUC 0-inf/Dose [9, 36]: 694 ± 124 ng.h/mL per mg/kg
- clearance [9, 36]: 22.7 ± 2.8 mL/min/kg
- half-life ([9]; rat, plasma): 5.5 ± 0.8 h
- Vd ([9]; rat, plasma, intravenous, 2 mg/kg): 6.9 ± 0.7 L/kg
- bioavailability ([9]; rat, plasma, oral): 94 ± 17%
- BCRP substrate assessment [10]: not a substrate of P-gp or BCRP
- drug concentration in brain ([1]; maintained for 4 h post treatment): > 100 ng/g
- Kp [1, 34]: 0.18
- AUC1-4h, Brain [1, 35]: 820 ng·h/g
- IC50 [11]: 0.00024 µM
- inhibition of PARylation in brain tumors [12]: complete inhibition of PARylation; also recorded: completely inhibited
- Kp [13]: 0.158
- median survival [14]: 21 days
- objective responses ([2]; day 29, lowest dose 1.6 mg/kg BID): 100%
- objective responses (PR plus CR) ([2]; day 29, pamiparib oral, BID for 28 days, doses from 1.6 mg/kg): 100%
- tumor relapse at day 89 ([2]; pamiparib lowest dose 1.6 mg/kg): tumor relapse was observed
- AUC 0-inf/Dose ([15]; Mouse, 10 mg/kg p.o. or 1 mg/kg i.v.): 552 ± 194 ng.h/mL per mg/kg
- half-life ([15]; mouse, plasma): 3.2 ± 0.5 h
- Vd [15, 37]: 5.7 ± 0.5 L/kg
- clearance [15, 37]: 29.9 ± 2.4 mL/min/kg
- bioavailability ([15]; mouse, plasma, oral): 99 ± 35%
- IC50 [16]: 0.00017 µM
- P-gp substrate assessment [17]: not a substrate of P-gp or BCRP

SMILES: Cn1nnc2c(C(N)=O)ncn2c1=O [TMZ, Temozolomide]
- EC50 [18]: 63 µM
- EC50 [19]: > 300 µM
- EC50 [20]: 15 µM
- EC50 [21]: > 300 µM
- EC50 [22]: > 300 µM
- EC50 [23]: 182 µM
- EC50 [24]: > 300 µM
- median survival [7]: 75 days
- EC50 [25]: > 300 µM
- median survival [26]: 24 days
- EC50 [27]: 153 µM
- EC50 [28]: 80 µM
- EC50 [29]: 32 µM
- EC50 [30]: 60 µM
- EC50 [31]: > 300 µM
- EC50 [32]: 576 µM
- EC50 [33]: > 300 µM

SMILES: Cn1ncnc1[C@H]1c2n[nH]c(=O)c3cc(F)cc(c23)N[C@@H]1c1ccc(F)cc1 [Talazoparib, talazoparib]
- AUC1-4h, Brain [1, 35]: 85 ng·h/g
